In experiment [1] the test system is Escherichia coli. In words: Antimicrobial activity against enteropathogenic Escherichia coli assessed as inhibition of type 3 secretion by gel electrophoresis. Format: functional, organism-based. The essentials: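 EPEC cultured 24 h with test material, then centrifuged to give a bacterial pellet and a supernatant holding all secreted proteins. The pellet was inspected by eye, and samples that clearly shrank it were excluded as having general antibiotic or cytotoxic action.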

In a further experiment the test system is Staphylococcus aureus. In words: Antimicrobial activity against methicillin-resistant Staphylococcus aureus assessed per disk. Format: functional.
Experiment [2] deals with Stenotrophomonas maltophilia. In words: Antimicrobial activity against Xanthomonas maltophilia assessed per disk. It is filed as functional.
A further experiment relates to Enterococcus. Briefly: Antimicrobial activity against vancomycin-resistant Enterococcus assessed per disk. It is filed as functional.
A further experiment concerns Globisporangium ultimum. Briefly: Antimicrobial activity against Pythium ultimum assessed per disk. Format: functional.
Experiment [3] has as its system Escherichia coli. Briefly: Antimicrobial activity against Escherichia coli. It is filed as functional, organism-based.

Activity calls are given as the source filed them. No cut-off for these calls is given here.

By IC50 is commonly meant the concentration needed to halve the response being measured.

With `CCCCCCCCC[C@H](CCCCCCCC(C)=O)O[C@@H]1O[C@H](CO)[C@@H](O)[C@H](O)[C@H]1O[C@@H]1O[C@H](CO[C@@H]2O[C@H](C)[C@H](O)[C@H](O)[C@@H]2O)[C@@H](OC(C)=O)[C@H](OC(=O)CCC)[C@H]1O[C@@H]1O[C@@H](C)[C@H](O)[C@@H](OC(=O)CCC)[C@@H]1O`, the 50% inhibitory concentration (IC50) in the experiment with Escherichia coli [1] is 20 µM.
Turning to `CCCCCCCCC[C@H](CCCCCCCC(C)=O)O[C@@H]1O[C@H](COC(C)=O)[C@@H](OC(C)=O)[C@H](OC(C)=O)[C@H]1O[C@@H]1O[C@H](CO[C@@H]2O[C@H](C)[C@H](OC(C)=O)[C@H](OC(C)=O)[C@@H]2OC(C)=O)[C@@H](OC(C)=O)[C@H](OC(=O)CCC)[C@H]1O[C@@H]1O[C@@H](C)[C@H](OC(C)=O)[C@@H](OC(C)=O)[C@@H]1OC(C)=O` [CAMINOSIDE A PERACETATE], the MIC is >100 µg in the experiment on Staphylococcus aureus, >25 µg in experiment [2], >100 µg in the experiment on Enterococcus and >100 µg against Globisporangium ultimum. Also, the outcome in the experiment with Escherichia coli [1] was inactive.
Take `CCCCCCCCC[C@H](CCCCCCCC(C)=O)O[C@@H]1O[C@H](CO)[C@@H](O)[C@H](O)[C@H]1O[C@@H]1O[C@H](CO[C@@H]2O[C@H](C)[C@H](O)[C@H](O)[C@@H]2O)[C@@H](OC(C)=O)[C@H](OC(=O)CCC)[C@H]1O[C@@H]1O[C@@H](C)[C@H](O)[C@@H](O)[C@@H]1O` [CAMINOSIDES A]: the MIC in the experiment with Staphylococcus aureus was found to be 12.5 µg; in experiment [2], 25 µg; in the experiment with Enterococcus, 12.5 µg; with Globisporangium ultimum, 50 µg. The result in the experiment with Escherichia coli [1] was Active. Also, the half-inhibitory concentration (IC50) with Escherichia coli [1] is 20 µM. Further, in the experiment on Escherichia coli [3], the outcome was inactive.
